Reference: ChEMBL document CHEMBL4152256, “Structure-activity relationship of new antimalarial 1-aryl-3-susbtituted propanol derivatives: Synthesis, preliminary toxicity profiling, parasite life cycle stage studies, target exploration, and targeted delivery” (Eur J Med Chem, 2018)

Assays:
Plasmodium falciparum [1] = assay: Antiplasmodial activity against multidrug-resistant Plasmodium falciparum C235 after 72 hrs by MSF assay; type: functional, organism-based; conditions: C235, 72 h
Procedure, shortened: (§1)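 D6 and C235 strains from the Walter Reed Army Institute of Research were tested by the Malaria SYBR Green-I fluorescence assay.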

Plasmodium falciparum [2] = assay: Antiplasmodial activity against Plasmodium falciparum D6 after 72 hrs by MSF assay; type: functional, organism-based; conditions: D6, 72 h; procedure, shortened: as §1
[3] = Genotoxicity in Salmonella typhimurium TA1535 harboring pSK1002 assessed as survival at 0.5 mg/ml in absence of Sprague-Dawley rat liver S9 fraction after by SOS/umu assay relative to control; type: toxicity, organism-based; conditions: salmonella enterica subsp. enterica serovar typhimurium, read-out: Survival
[4] = Genotoxicity in Salmonella typhimurium TA1535 harboring pSK1002 assessed as umu gene induction at 0.5 mg/ml in absence of Sprague-Dawley rat liver S9 fraction after by SOS/umu assay relative to control; type: toxicity, organism-based; conditions: salmonella enterica subsp. enterica serovar typhimurium, read-out: FC
[5] = Genotoxicity in Salmonella typhimurium TA1535 harboring pSK1002 assessed as survival at 0.5 mg/ml in presence of Sprague-Dawley rat liver S9 fraction after by SOS/umu assay relative to control; type: toxicity, organism-based; conditions: salmonella enterica subsp. enterica serovar typhimurium, read-out: Survival
[6] = Genotoxicity in Salmonella typhimurium TA1535 harboring pSK1002 assessed as umu gene induction at 0.5 mg/ml in presence of Sprague-Dawley rat liver S9 fraction after by SOS/umu assay relative to control; type: toxicity, organism-based; conditions: salmonella enterica subsp. enterica serovar typhimurium, read-out: FC
[7] = Genotoxicity in Salmonella typhimurium TA1535 harboring pSK1002 assessed as survival at 0.25 mg/ml in absence of Sprague-Dawley rat liver S9 fraction after by SOS/umu assay relative to control; type: toxicity, organism-based; conditions: salmonella enterica subsp. enterica serovar typhimurium, read-out: Survival
[8] = Genotoxicity in Salmonella typhimurium TA1535 harboring pSK1002 assessed as umu gene induction at 0.25 mg/ml in absence of Sprague-Dawley rat liver S9 fraction after by SOS/umu assay relative to control; type: toxicity, organism-based; conditions: salmonella enterica subsp. enterica serovar typhimurium, read-out: FC
[9] = Genotoxicity in Salmonella typhimurium TA1535 harboring pSK1002 assessed as survival at 0.25 mg/ml in presence of Sprague-Dawley rat liver S9 fraction after by SOS/umu assay relative to control; type: toxicity, organism-based; conditions: salmonella enterica subsp. enterica serovar typhimurium, read-out: Survival
[10] = Genotoxicity in Salmonella typhimurium TA1535 harboring pSK1002 assessed as umu gene induction at 0.25 mg/ml in presence of Sprague-Dawley rat liver S9 fraction after by SOS/umu assay relative to control; type: toxicity, organism-based; conditions: salmonella enterica subsp. enterica serovar typhimurium, read-out: FC
[11] = Genotoxicity in Salmonella typhimurium TA1535 harboring pSK1002 assessed as umu gene induction at 0.125 mg/ml in presence of Sprague-Dawley rat liver S9 fraction after by SOS/umu assay relative to control; type: toxicity, organism-based; conditions: salmonella enterica subsp. enterica serovar typhimurium, read-out: FC
[12] = Genotoxicity in Salmonella typhimurium TA1535 harboring pSK1002 assessed as umu gene induction at 0.031 mg/ml in absence of Sprague-Dawley rat liver S9 fraction after by SOS/umu assay relative to control; type: toxicity, organism-based; conditions: salmonella enterica subsp. enterica serovar typhimurium, read-out: FC
[13] = Genotoxicity in Salmonella typhimurium TA1535 harboring pSK1002 assessed as survival at 0.031 mg/ml in presence of Sprague-Dawley rat liver S9 fraction after by SOS/umu assay relative to control; type: toxicity, organism-based; conditions: salmonella enterica subsp. enterica serovar typhimurium, read-out: Survival
[14] = Genotoxicity in Salmonella typhimurium TA1535 harboring pSK1002 assessed as survival at 0.004 mg/ml in presence of Sprague-Dawley rat liver S9 fraction after by SOS/umu assay relative to control; type: toxicity, organism-based; conditions: salmonella enterica subsp. enterica serovar typhimurium, read-out: Survival
[15] = Genotoxicity in Salmonella typhimurium TA1535 harboring pSK1002 assessed as survival at 0.002 mg/ml in absence of Sprague-Dawley rat liver S9 fraction after by SOS/umu assay relative to control; type: toxicity, organism-based; conditions: salmonella enterica subsp. enterica serovar typhimurium, read-out: Survival
[16] = Genotoxicity in Salmonella typhimurium TA1535 harboring pSK1002 assessed as umu gene induction at 0.001 mg/ml in absence of Sprague-Dawley rat liver S9 fraction after by SOS/umu assay relative to control; type: toxicity, organism-based; conditions: salmonella enterica subsp. enterica serovar typhimurium, read-out: FC
[17] = Genotoxicity in Salmonella typhimurium TA1535 harboring pSK1002 assessed as survival at 0.001 mg/ml in presence of Sprague-Dawley rat liver S9 fraction after by SOS/umu assay relative to control; type: toxicity, organism-based; conditions: salmonella enterica subsp. enterica serovar typhimurium, read-out: Survival
Plasmodium berghei [18] = assay: Antiplasmodial activity against Plasmodium berghei ANKA infected in mouse assessed as inhibition of parasitemia at 50 mg/kg/day, po for 4 consecutive days starting from 2 hrs post infection by MSF assay relative to control; type: functional
Procedure, shortened: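 Swiss male mice (20 ± 2 g) infected ip with 10^7 P. berghei ANKA parasitized cells (day 0). Five per group dosed orally 2 h after infection and daily on days 0–3. Test compounds at 50 mg/kg/day in water:DMSO; chloroquine diphosphate at 3 mg/kg/day; vehicle controls. Parasitemia measured on day 4 by MSF assay; survival checked daily.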

Plasmodium berghei [19] = assay: Antiplasmodial activity against Plasmodium berghei ANKA infected in mouse assessed as mouse survival time at 50 mg/kg/day, po for 4 consecutive days starting from 2 hrs post infection by MSF assay; type: functional
Procedure, shortened: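 Swiss male mice (20 ± 2 g) infected i.p. with 10^7 P. berghei ANKA parasitized cells in 0.1 mL 0.9% saline (day 0). Oral dosing began 2 h post-infection and continued daily on days 0–3, five mice per batch. Test drugs were given at 50 mg/kg/day in water:DMSO and chloroquine diphosphate at 3 mg/kg/day; a vehicle control was included. Survival was checked daily, and parasitemia was read on day 4 by modified MSF assay.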

[20] = Solubility of the compound in DSPC:cholesterol:DSPE-PEG2000-Mal:DOPE-Rho lipid mixture at 250 uM; type: physicochemical
Procedure, shortened: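 Compound added at 250 µM drug to the initial liposome lipid mixture (10 mM total lipid); precipitation and UV-visible absorbance above 300 nm assessed after encapsulation, removal of unencapsulated material and extraction with 1% w/v SDS in RPMI-A.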

Plasmodium berghei [21] = assay: Antiplasmodial activity against GFP-fused Plasmodium berghei sporozoites infected in human HepG2A16 cells treated simultaneously with infection by fluorescence microscopic analysis; type: functional, organism-based
Procedure, shortened: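 HepG2-A16 cells (3 × 10^4/well, collagen-coated) infected with PbGFP sporozoites (5 × 10^3 to 1 × 10^4/well) and treated at the same time. Top concentration 10 µg/mL in DMEM, seven serial dilutions. Medium and compound renewed at 3 h and every 24 h. After 40 h at 37 °C: methanol fixation, anti-Plasmodium Hsp70 immunolabeling, Alexa 594 secondary, DAPI; high-content imaging.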

| Structure (SMILES) | IC50 (Plasmodium falciparum [1]) | IC50 (Plasmodium falciparum [2]) | viability at 0.5 mg/ml [3] | fold induction at 0.5 mg/ml [4] | viability at 0.5 mg/ml [5] | fold induction at 0.5 mg/ml [6] | viability at 0.25 mg/ml [7] | fold induction at 0.25 mg/ml [8] | viability at 0.25 mg/ml [9] | fold induction at 0.25 mg/ml [10] | fold induction at 0.125 mg/ml [11] | fold induction at 0.031 mg/ml [12] | viability at 0.031 mg/ml [13] | viability at 0.004 mg/ml [14] | viability at 0.002 mg/ml [15] | fold induction at 0.001 mg/ml [16] | viability at 0.001 mg/ml [17] | MSD (Plasmodium berghei [19]) | solubility [20] | IC50 (Plasmodium berghei [21]) | other results |
| --- | --- | --- | --- | --- | --- | --- | --- | --- | --- | --- | --- | --- | --- | --- | --- | --- | --- | --- | --- | --- | --- |
| COc1ccccc1C1=CCN(CCC(O)c2ccc(F)cc2)CC1 (configuration not stated) | 3690 nM | 3730 nM | 19.4% | 2.3 | 82.1% | 1.3 | 92.3% | 1.3 | 73% | 1.1 | 1 | 1 | 81.8% | 82.3% | 103% | 1 | 103% | 6 days | Insoluble | – | inhibition in vivo at 50 mg/kg/day (Plasmodium berghei [18]): ≤ 50% |
| Nc1ccc(N2CCC(NCCC(O)c3ccc(F)c4ccccc34)CC2)c(C(F)(F)F)c1 (configuration not stated) | – | – | 68.2% | 0.1 | 118% | 0.1 | 48% | 0.2 | 118% | 0.1 | 0.1 | 0.7 | 39.1% | 116% | 150% | 1.1 | 119% | 3 days | – | – | – |
| OC(CCN1CC=C(c2ccc(F)cc2)CC1)c1ccc2c(c1)OCO2 (configuration not stated) | – | – | 81.4% | 0.9 | 87.1% | 0.9 | 128% | 0.7 | 96% | 1 | 1 | 0.8 | 137% | 105% | 122% | 0.5 | 111% | – | – | Not Active | – |
| OC(CCN1CCN(c2ccccc2C(F)(F)F)CC1)c1ccc(F)c2ccccc12 (stereo in doubt; 55) | 140 nM | 100 nM | 175% | 0.7 | 168% | 0.4 | 207% | 0.1 | 95.4% | 0.7 | 0.7 | 0.4 | 101% | 108% | 51.4% | 0.7 | 106% | 8 days | Insoluble | Not Active | – |
